Test results: ChEMBL document CHEMBL4028811, “Discovery of 2-substituted 1H-benzo[d]immidazole-4-carboxamide derivatives as novel poly(ADP-ribose)polymerase-1 inhibitors with in vivo anti-tumor activity” (Eur J Med Chem, 2017)

Legend:
[1] = biological target: T1, Poly [ADP-ribose] polymerase 1 (Homo sapiens, UniProt P09874); assay: Inhibition of recombinant human PARP1 expressed in Escherichia coli BL21(DE3) using histone as substrate measured after 1 hr in presence of biotinylated NAD+ by ELISA
[2] = biological target: T1, Poly [ADP-ribose] polymerase 1; assay: Inhibition of recombinant human PARP1 expressed in Escherichia coli BL21(DE3) using sheared DNA as substrate measured after 1 hr in presence of NAD+
MX1 [3] = assay: Anti-tumor activity against human MX1 cells xenografted in BALB/c mouse assessed as tumor growth inhibition at 50 mg/kg, po administered once daily via gavage for 10 days measured after 11 days relative to control; type: functional
Outline: (§1)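 Female athymic BALB/c nude mice, 8–10 weeks old, implanted s.c. with 1×10^6 MX-1 cells in 0.1 mL PBS. Day 6: grouped at 6/group, tumors 100–300 mm³. Oral gavage once daily. TMZ 50 mg/kg/day for 5 days; single-agent test compound 50 mg/kg/day for 10 days; combinations both orally for 5 days. Body weight and tumor volume measured twice weekly; euthanized day 11.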

MX1 [4] = assay: Anti-tumor activity against human MX1 cells xenografted in BALB/c mouse assessed as tumor weight at 50 mg/kg, po administered once daily via gavage for 5 days measured after 11 days in presence of temozolomide (reference value: 4.09 +/- 0.64 g); type: functional; outline: as §1
MX1 [5] = assay: Anti-tumor activity against human MX1 cells xenografted in BALB/c mouse assessed as tumor weight at 25 mg/kg, po administered once daily via gavage for 5 days measured after 11 days in presence of temozolomide (reference value: 4.09 +/- 0.64 g); type: functional; outline: as §1
Homo sapiens = organism: Homo sapiens; assay: Selectivity ratio of IC50 for recombinant human PARP2 to IC50 for recombinant human PARP1
Outline: (§2)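 Human recombinant PARP2 (and PARP1) expressed and purified, inhibition measured by ELISA, with AZD2281 as positive control. IC50 from concentration–response fitting.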

MX1 [6] = assay: Anti-tumor activity against human MX1 cells xenografted in BALB/c mouse assessed as tumor growth inhibition at 50 mg/kg, po administered once daily via gavage for 5 days measured after 11 days in presence of temozolomide relative to control; type: functional; outline: as §1
MX1 [7] = assay: Anti-tumor activity against human MX1 cells xenografted in BALB/c mouse assessed as tumor weight at 50 mg/kg, po administered once daily via gavage for 10 days measured after 11 days (reference value: 4.09 +/- 0.64 g); type: functional; outline: as §1
Mus musculus [8] = assay: Toxicity in BALB/c mouse assessed as change in body weight at 25 mg/kg, po administered once daily via gavage for 5 days in presence of temozolomide measured twice every week up to 11 days (reference value: 5.32 g); type: organism-based; conditions: in vivo; outline: as §1
Mus musculus [9] = assay: Toxicity in BALB/c mouse assessed as change in body weight at 50 mg/kg, po administered once daily via gavage for 5 days in presence of temozolomide measured twice every week up to 11 days (reference value: 5.32 g); type: organism-based; conditions: in vivo; outline: as §1
[10] = biological target: Poly [ADP-ribose] polymerase 2 (Homo sapiens, UniProt Q9UGN5); assay: Inhibition of recombinant human PARP2 expressed in Escherichia coli BL21(DE3) using histone as substrate measured after 1 hr in presence of biotinylated NAD+ by ELISA; outline: as §2
Mus musculus [11] = assay: Toxicity in BALB/c mouse assessed as change in body weight at 50 mg/kg, po administered once daily via gavage for 10 days measured twice every week up to 11 days (reference value: 5.32 g); type: organism-based; conditions: in vivo; outline: as §1
MX1 [12] = assay: Anti-tumor activity against human MX1 cells xenografted in BALB/c mouse assessed as tumor growth inhibition at 50 mg/kg, po administered once daily via gavage for 5 days measured after 11 days in presence of temozolomide relative to temozolomide; type: functional; outline: as §1
[13] = biological target: T1, Poly [ADP-ribose] polymerase 1; assay: Inhibition of PARP1 in human MX1 cells assessed as potentiation of temozolomide-induced cytotoxicity at 10 uM after 72 hrs by MTT assay relative to temozolomide alone; type: cell-based
Outline: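 MX-1 cells seeded at 2000/well and exposed for 72 h to TMZ (0–0.5 mmol/L) with or without PARP inhibitor fixed at 10 μmol/L. Survival read by MTT. PF50 = IC50 of TMZ alone / IC50 of TMZ + inhibitor.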

MX1 [14] = assay: Anti-tumor activity against human MX1 cells xenografted in BALB/c mouse assessed as tumor growth inhibition at 25 mg/kg, po administered once daily via gavage for 5 days measured after 11 days in presence of temozolomide relative to control; type: functional; outline: as §1
MX1 [15] = assay: Anti-tumor activity against human MX1 cells xenografted in BALB/c mouse assessed as tumor growth inhibition at 25 mg/kg, po administered once daily via gavage for 5 days measured after 11 days in presence of temozolomide relative to temozolomide; type: functional; outline: as §1
MX1 [16] = assay: Anti-tumor activity against human MX1 cells xenografted in BALB/c mouse assessed as tumor weight at 50 mg/kg, po administered once daily via gavage for 5 days measured after 11 days (reference value: 4.09 +/- 0.64 g); type: functional; outline: as §1
Mus musculus [17] = assay: Toxicity in BALB/c mouse assessed as change in body weight at 50 mg/kg, po administered once daily via gavage for 5 days measured twice every week up to 11 days (reference value: 5.32 g); type: organism-based; conditions: in vivo; outline: as §1
MX1 [18] = assay: Anti-tumor activity against human MX1 cells xenografted in BALB/c mouse assessed as tumor growth inhibition at 50 mg/kg, po administered once daily via gavage for 5 days measured after 11 days relative to control; type: functional; outline: as §1
[19] = Mus musculus, MX1, po, read-out: TGI

Chain of Poly [ADP-ribose] polymerase 2 (Q9UGN5 whole entry): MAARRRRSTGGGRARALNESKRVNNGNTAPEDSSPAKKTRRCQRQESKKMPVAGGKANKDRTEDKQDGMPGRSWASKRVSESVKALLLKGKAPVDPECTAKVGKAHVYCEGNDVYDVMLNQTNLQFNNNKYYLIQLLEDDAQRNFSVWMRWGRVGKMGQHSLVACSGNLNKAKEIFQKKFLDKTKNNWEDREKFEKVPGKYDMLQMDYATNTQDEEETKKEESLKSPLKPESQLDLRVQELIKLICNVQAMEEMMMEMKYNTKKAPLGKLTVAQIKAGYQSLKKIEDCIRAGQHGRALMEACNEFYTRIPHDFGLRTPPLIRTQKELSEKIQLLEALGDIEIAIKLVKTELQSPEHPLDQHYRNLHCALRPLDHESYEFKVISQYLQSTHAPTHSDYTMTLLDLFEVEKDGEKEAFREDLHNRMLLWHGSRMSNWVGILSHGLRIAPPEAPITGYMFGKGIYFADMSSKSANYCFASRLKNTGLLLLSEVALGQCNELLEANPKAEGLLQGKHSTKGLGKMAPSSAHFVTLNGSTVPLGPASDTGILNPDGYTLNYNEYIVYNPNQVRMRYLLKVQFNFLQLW
T1 sequence (P09874 whole entry): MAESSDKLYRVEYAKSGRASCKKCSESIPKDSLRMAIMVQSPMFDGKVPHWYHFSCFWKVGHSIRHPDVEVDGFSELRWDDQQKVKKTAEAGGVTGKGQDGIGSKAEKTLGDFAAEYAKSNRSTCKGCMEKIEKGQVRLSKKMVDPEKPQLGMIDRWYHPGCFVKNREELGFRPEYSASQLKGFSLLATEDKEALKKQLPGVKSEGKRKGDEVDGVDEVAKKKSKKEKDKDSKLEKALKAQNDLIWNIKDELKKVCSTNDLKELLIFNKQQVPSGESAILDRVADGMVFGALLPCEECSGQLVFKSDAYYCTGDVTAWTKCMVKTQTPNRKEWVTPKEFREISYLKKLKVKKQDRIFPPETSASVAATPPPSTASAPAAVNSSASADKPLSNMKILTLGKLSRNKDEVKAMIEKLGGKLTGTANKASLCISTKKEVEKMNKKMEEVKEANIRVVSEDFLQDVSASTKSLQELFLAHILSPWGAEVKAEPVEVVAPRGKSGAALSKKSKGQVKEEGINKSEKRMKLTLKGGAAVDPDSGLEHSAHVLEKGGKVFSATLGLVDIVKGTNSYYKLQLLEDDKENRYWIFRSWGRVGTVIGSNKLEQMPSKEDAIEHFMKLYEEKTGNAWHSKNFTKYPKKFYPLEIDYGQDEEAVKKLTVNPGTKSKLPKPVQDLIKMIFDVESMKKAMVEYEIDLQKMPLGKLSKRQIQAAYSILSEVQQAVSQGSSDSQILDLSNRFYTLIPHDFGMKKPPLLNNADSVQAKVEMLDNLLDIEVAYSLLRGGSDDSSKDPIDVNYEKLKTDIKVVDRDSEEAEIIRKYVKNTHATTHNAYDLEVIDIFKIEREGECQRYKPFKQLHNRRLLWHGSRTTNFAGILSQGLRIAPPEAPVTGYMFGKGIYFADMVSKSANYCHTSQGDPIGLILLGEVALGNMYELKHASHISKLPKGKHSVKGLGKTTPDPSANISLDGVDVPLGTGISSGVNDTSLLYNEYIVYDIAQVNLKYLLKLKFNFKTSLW

CCC(CC)N1CCC(NC(=O)c2nc3c(C(N)=O)cccc3[nH]2)CC1
IC50 [1]: 302 nM

NC(=O)c1cccc2[nH]c(C(=O)NC3CCN(C4CCCCC4)C3)nc12 (centres undefined)
IC50 [2]: > 1000 nM

CC(C)(C)CN1CCC(NC(=O)c2nc3c(C(N)=O)cc(F)cc3[nH]2)CC1
T/C (MX1 [3]): 91% | inhibition in vivo at 50 mg/kg (MX1 [3]; [19]): 9% | Activity (MX1 [4]): 0.5 g | Activity (MX1 [5]): 1.47 g | Ratio IC50 (Homo sapiens): < 10 | IC50 [1]: 17 nM | T/C (MX1 [6]): 12% | inhibition in vivo at 50 mg/kg (MX1 [6]; [19]): 88% | Activity (MX1 [7]): 3.73 g | Activity (Mus musculus [8]): 0.23 g | Activity (Mus musculus [9]): -0.79 g | IC50 [10]: 74 nM | Activity (Mus musculus [11]): 5 g | T/C (MX1 [12]): 32% | inhibition in vivo at 50 mg/kg (MX1 [12]; [19]): 68% | PF50 [13]: 7.1 | T/C (MX1 [14]): 36% | inhibition in vivo at 25 mg/kg (MX1 [14]; [19]): 64% | T/C (MX1 [15]): 94% | inhibition in vivo at 25 mg/kg (MX1 [15]; [19]): 6%

NC(=O)c1cc(F)cc2[nH]c(C(=O)N3CCC(NC4CCCCC4)C3)nc12 (centres undefined)
Ratio IC50 (Homo sapiens): < 10 | IC50 [1]: 37 nM | IC50 [10]: 38 nM | PF50 [13]: 1.71

NC(=O)c1cccc2[nH]c(C(=O)N3CCC(NC4CCNCC4)CC3)nc12
IC50 [1]: 316 nM

CCC(=O)NC1CCN(C(=O)c2nc3c(C(N)=O)cccc3[nH]2)C1 (centres undefined)
IC50 [1]: 83 nM

CCC(=O)N1CCN(C(=O)c2nc3c(C(N)=O)cccc3[nH]2)CC1
IC50 [1]: > 100 nM

CC(C)(C)OC(=O)NC1CCN(C(=O)c2nc3c(C(N)=O)cc(F)cc3[nH]2)CC1
IC50 [1]: 80 nM

NC(=O)c1cccc2[nH]c(C(=O)NC3CCN(C(=O)C(F)(F)F)CC3)nc12
IC50 [1]: 83 nM

NC(=O)c1cccc2[nH]c(C(=O)NC3CCNC3)nc12 (centres undefined)
IC50 [2]: 343 nM

CC(C)CN1CCC(NC(=O)c2nc3c(C(N)=O)cccc3[nH]2)CC1
IC50 [1]: 92 nM

NC(=O)c1cccc2[nH]c(C(=O)N3CCC(NC4CCCCC4)C3)nc12 (centres undefined)
Ratio IC50 (Homo sapiens): < 10 | IC50 [1]: 75 nM | IC50 [10]: 91 nM | PF50 [13]: 4.17

NC(=O)c1cc(F)cc2[nH]c(C(=O)N3CCC(NC4CCCCC4)CC3)nc12
Ratio IC50 (Homo sapiens): < 10 | IC50 [1]: 7.54 nM | IC50 [10]: 34 nM | PF50 [13]: 0.71

CC[C@@H]1CN(C(=O)c2nc3c(C(N)=O)cccc3[nH]2)CCN1C(=O)OC(C)(C)C
IC50 [1]: > 100 nM

NC(=O)c1cccc2[nH]c(C(=O)N3CCNCC3)nc12
IC50 [1]: 42 nM

Cn1nnc2c(C(N)=O)ncn2c1=O [TEMOZOLOMIDE]
Activity (MX1 [16]): 1.57 g | Activity (Mus musculus [17]): 0.02 g | T/C (MX1 [18]): 38% | inhibition in vivo at 50 mg/kg (MX1 [18]; [19]): 62%

CCCN1CCC(NC(=O)c2nc3c(C(N)=O)cccc3[nH]2)CC1
IC50 [1]: 49 nM

CC(C)(C)OC(=O)N1CCC(NC(=O)c2nc3c(C(N)=O)cccc3[nH]2)C1 (centres undefined)
IC50 [2]: 1810 nM

NC(=O)c1cccc2[nH]c(C(=O)N3CCC(NC4CCNCC4)C3)nc12 (centres undefined)
IC50 [1]: 60 nM

CC[C@H]1CN(C(=O)c2nc3c(C(N)=O)cccc3[nH]2)CCN1C(=O)OC(C)(C)C
IC50 [1]: 100 nM

CCN1CCC(NC(=O)c2nc3c(C(N)=O)cccc3[nH]2)CC1
IC50 [1]: 40 nM

NC(=O)c1cc(F)cc2[nH]c(C(=O)N3CCC(N)C3)nc12 (centres undefined)
Ratio IC50 (Homo sapiens): < 10 | IC50 [1]: 12 nM | IC50 [10]: 19 nM | PF50 [13]: 1.07

NC(=O)c1cccc2[nH]c(C(=O)NC3CCCN(C4CCNCC4)C3)nc12 (centres undefined)
IC50 [2]: 793 nM

CCCNC1CCN(C(=O)c2nc3c(C(N)=O)cccc3[nH]2)C1 (centres undefined)
Ratio IC50 (Homo sapiens): < 10 | IC50 [1]: 79 nM | IC50 [10]: 75 nM | PF50 [13]: 1.54

NC(=O)c1cccc2[nH]c(C(=O)N3C[C@H]4CCCN[C@H]4C3)nc12
IC50 [1]: 116 nM

NC(=O)c1cccc2[nH]c(C(=O)N3CCC(N)C3)nc12 (centres undefined)
Ratio IC50 (Homo sapiens): < 10 | IC50 [1]: 15 nM | IC50 [10]: 48 nM | PF50 [13]: 1.98

NC(=O)c1cccc2[nH]c(C(=O)NC3CCN(C4CCCCC4)CC3)nc12
IC50 [1]: 311 nM

CC(C)(C)CN1CCC(NC(=O)c2nc3c(C(N)=O)cccc3[nH]2)CC1
IC50 [1]: 41 nM

CC(C)N1CCC(NC(=O)c2nc3c(C(N)=O)cccc3[nH]2)CC1
IC50 [1]: 64 nM
